This is an account of results in ChEMBL document CHEMBL1155040, “Potency and selectivity of trifluoroacetylimino and pyrazinoylimino nicotinic insecticides and their fit at a unique binding site niche” (J Med Chem, 2008).

Data set [1] concerns Musca domestica. The data set can be described thus: Insecticidal activity against houseflies. The format is functional. The method in brief:
(§1)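 Adult female houseflies were dosed by intrathoracic injection or topical application, either without or with topical pretreatment with the P450 inhibitor synergist O-propyl O-(2-propynyl)phenylphosphonate (100 µg/g) before the test chemical. Where no LD50 was obtained, percent mortality at the indicated dose is given.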

Data set [2] in a line: (§2) Displacement of [3H]IMI from nAChR in Drosophila brain. The method in brief:
(§3)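 IC50 (nM, ± SD) for displacing [³H]IMI binding to native nAChR from Drosophila brain.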
Background: Displacement assays read how much labelled ligand stays bound in the presence of the test substance.

Another data set concerns Drosophila. Described as §2. To be noted: concentration not given here. The method in brief: as §3
Data set [3] deals with Musca domestica. The data set can be described thus: Insecticidal activity against intrathoracically dosed houseflies at >10 um/g. In kind it is functional. The method, boiled down:
as §1

Data set [4] deals with Mus musculus. Nature of the data set: Toxicity in Swiss Webster mouse at >36 mg/kg, ip. In kind it is organism-based. Conditions: in vivo. The method, boiled down:
(§4)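 Male albino Swiss-Webster mice (25-30 g) were dosed intraperitoneally. Results are LD50 in mg/kg, or percent lethality at the indicated dose, which was the maximum allowed by solubility in the vehicle.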

Data set [5] can be described thus: Toxicity in ip dosed Swiss Webster mouse. In kind it is organism-based. Conditions: in vivo. The method, boiled down: as §4
For data set [6], the system named is Culex quinquefasciatus. The data set can be described thus: Mosquito Larvicidal activity against premethrin-resistant fourth instar Culex quinquefasciatus Marin after 24 hrs. In kind it is functional. The method, boiled down:
(§5)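 Larvicidal test on fourth-instar Culex quinquefasciatus, using the susceptible CQ1 colony and the permethrin-resistant Marin colony, with 24 h exposure.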

Data set [7] can be described thus: Displacement of [3H]IMI from peach-potato aphid alpha2/rat beta2 nAChR hybrid recombinant receptor.
The test system of data set [8] is Culex quinquefasciatus. Nature of the data set: Mosquito Larvicidal activity against premethrin-susceptible fourth instar Culex quinquefasciatus CQ1 after 24 hrs. To be noted: CQ1, 24 h. In kind it is functional. The method, boiled down:
as §5

The target in data set [9] is Neuronal acetylcholine receptor subunit alpha-4 (Gallus gallus, UniProt P09482+P09484). The data set can be described thus: Displacement of [3H]nicotine from chick alpha4beta2 nAChR. The method, boiled down: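 Radioligand displacement used [³H]nicotine with chick α4β2 nAChR. Values are IC50 ± SD in nM.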
Sequence of Neuronal acetylcholine receptor subunit alpha-4 (P09482 whole entry, one chain of several): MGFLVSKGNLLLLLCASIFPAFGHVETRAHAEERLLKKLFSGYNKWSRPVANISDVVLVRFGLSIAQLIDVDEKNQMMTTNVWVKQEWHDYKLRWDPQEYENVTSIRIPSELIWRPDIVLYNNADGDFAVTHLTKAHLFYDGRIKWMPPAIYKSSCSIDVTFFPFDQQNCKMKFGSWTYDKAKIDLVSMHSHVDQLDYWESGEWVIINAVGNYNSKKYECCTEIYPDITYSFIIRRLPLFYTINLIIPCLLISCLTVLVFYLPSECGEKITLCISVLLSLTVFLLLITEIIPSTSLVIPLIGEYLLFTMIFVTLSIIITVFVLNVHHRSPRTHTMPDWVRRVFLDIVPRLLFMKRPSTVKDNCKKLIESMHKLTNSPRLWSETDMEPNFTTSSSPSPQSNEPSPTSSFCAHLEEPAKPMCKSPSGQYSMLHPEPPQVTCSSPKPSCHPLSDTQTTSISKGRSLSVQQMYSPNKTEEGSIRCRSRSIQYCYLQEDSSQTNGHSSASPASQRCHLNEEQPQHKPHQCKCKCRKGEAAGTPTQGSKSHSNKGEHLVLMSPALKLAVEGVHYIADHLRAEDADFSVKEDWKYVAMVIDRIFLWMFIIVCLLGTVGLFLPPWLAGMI
Data set [10] can be described thus: Lipophilicity, log P of the compound. To be noted: octanol/water. In kind it is physicochemical.
In data set [11] the test system is Mus musculus. Nature of the data set: Toxicity in Swiss Webster mouse at >24 mg/kg, ip. In kind it is organism-based. To be noted: in vivo. The method in brief:
as §4

In brackets after ≈: the same amount, converted by molar mass.

By LD50 is commonly meant the dose at which mortality reaches 50%. Higher therefore signals a less toxic substance. The IC50 is the concentration needed to halve the response being measured. In general, inhibition refers to the percentage by which the read-out fell short of the control. By LC50 is commonly meant the concentration that kills 50% of the test population. What is called logP is a log measure of how a compound divides between an organic and an aqueous phase. Lower therefore signals lower lipophilicity.

In the case of `CCOP(=S)(OCC)Oc1nc(Cl)c(Cl)cc1Cl` [CHLORPYRIFOS], the LD50 in the data set with Musca domestica [1] came to 2.1 mg/kg.
With `O=C(/N=c1\sccn1Cc1ccc(Cl)nc1)c1ccc(Cl)cc1`, the concentration for half-maximal inhibition (IC50) in [2] was greater than 30000 nM. In addition, the inhibition in the data set on Drosophila was 10%. The Activity with Musca domestica [3] worked out at 0%. In the data set on Musca domestica [1], the LD50 was greater than 10 mg/kg.
Consider `O=C(/N=c1\[nH]ccn1Cc1ccc(Cl)nc1)C(F)(F)F`, for which the IC50 in [2] was 7.7 nM. For the same molecule, in the data set with Musca domestica [1], the LD50 was greater than 10 mg/kg.
The molecule `O=C(/N=c1\sccn1Cc1ccc(Cl)nc1)c1ccncc1` showed an IC50 in data set [2] of 10 nM. Moreover, the Activity in the data set with Musca domestica [3] was 0%. This molecule also yielded an LD50 in the data set on Musca domestica [1] greater than 10 mg/kg.
Regarding `O=C(/N=c1\sccn1Cc1ccc(Cl)nc1)C(F)(F)F`, the Activity with Mus musculus [4] came out at 0%. The LD50 was greater than 36 mg/kg in data set [5] and 0.75 mg/kg in the data set with Musca domestica [1]. Further, the LC50 in the data set with Culex quinquefasciatus [6] stood at 0.024 µg/mL (≈ 0.0746 µM); in the data set on Culex quinquefasciatus [8], 0.012 µg/mL (≈ 0.0373 µM). The IC50 was found to be 280 nM in data set [7], 3.1 nM in data set [2] and 500 nM in data set [9].
On to `N#C/N=C1\SCCN1Cc1ccc(Cl)nc1` [THIACLOPRID], for which the median lethal dose (LD50) is 28 mg/kg in data set [5] and greater than 10 mg/kg with Musca domestica [1]. Moreover, the values for the IC50 in [7], in [2] and in [9] were 11 nM, 2.7 nM and 860 nM, respectively. The same molecule showed a logP in [10] of 1.26. This molecule gave an Activity in the data set on Musca domestica [3] of 19%.
For the molecule `Clc1ccc(C(c2ccc(Cl)cc2)C(Cl)(Cl)Cl)cc1` [CHLOROPHENOTHANE], the 50% lethal dose (LD50) in the data set on Musca domestica [1] was found to be 14 mg/kg.
On to `O=[N+]([O-])/N=C1\NCCN1Cc1ccc(Cl)nc1` [IMIDACLOPRID], for which the LD50 is 45 mg/kg in [5] and greater than 10 mg/kg in the data set on Musca domestica [1]. Moreover, the IC50 in [7] came to 3.6 nM; in [2] it was 4.3 nM; in [9] it was 2600 nM. Also, the Activity in the data set on Musca domestica [3] came to 0%.
As to `CC1(C)C(C=C(Cl)Cl)C1C(=O)OCc1cccc(Oc2ccccc2)c1` (stereo unspecified) [PERMETHRIN], the LC50 with Culex quinquefasciatus [6] worked out at 0.16 µg/mL (≈ 0.409 µM); in the data set with Culex quinquefasciatus [8], 0.005 µg/mL (≈ 0.0128 µM).
As for `O=C(/N=c1\sccn1Cc1ccc(Cl)nc1)c1cnccn1`, the median lethal dose (LD50) in [5] was greater than 24 mg/kg; in the data set on Musca domestica [1], greater than 10 mg/kg. Besides, the results for the IC50 in data set [7], in data set [2] and in data set [9] were 720 nM, 1.5 nM and 900 nM, respectively. Further, the Activity in the data set on Musca domestica [3] and in the data set on Mus musculus [11] was 0% in each case.
Consider `O=C(/N=c1\sccn1Cc1ccc(Cl)nc1)c1cccnc1`, for which the IC50 in data set [2] is 4.8 nM. The Activity in the data set with Musca domestica [3] was found to be 0%. Moreover, the median lethal dose (LD50) in the data set on Musca domestica [1] was greater than 10 mg/kg.
In data set [2], `O=C(/N=c1\sccn1Cc1ccc(Cl)nc1)c1ccccn1` came in with an IC50 of 13 nM. The molecule further showed an Activity in the data set with Musca domestica [3] of 0%. In the data set with Musca domestica [1], this molecule returned an LD50 greater than 10 mg/kg.
`ClC1=C(Cl)[C@]2(Cl)[C@@H]3[C@@H]4C[C@@H]([C@H]5O[C@@H]45)[C@@H]3[C@@]1(Cl)C2(Cl)Cl` [DIELDRIN] gave an LD50 with Musca domestica [1] of 0.75 mg/kg.
In data set [2], `O=C(/N=c1\sccn1Cc1ccc(Cl)nc1)c1ccccc1` showed an IC50 of 121 nM. This molecule also came in with an Activity in the data set on Musca domestica [3] of 0%. Besides, the LD50 with Musca domestica [1] is greater than 10 mg/kg.
`O=C(/N=c1\sccn1Cc1ccc(Cl)nc1)c1ccc(Cl)nc1`: the IC50 in [2] came to 41 nM. This molecule also gave an Activity with Musca domestica [3] of 0%. The molecule also had an LD50 in the data set with Musca domestica [1] greater than 10 mg/kg.
As to `CNC(=O)Oc1ccccc1OC(C)C` [PROPOXUR], in the data set on Musca domestica [1], the LD50 was determined as 23 mg/kg.
Consider `CCOP(=S)(OCC)Oc1ccc([N+](=O)[O-])cc1` [PARATHION], for which the LD50 in the data set on Musca domestica [1] is 1.3 mg/kg.
